# Experimental data pooled from the literature.
# Compare with care: the assays were run in different laboratories.
# Sample: plasma
SMILES,host,route,dose,notes,Cmax
C[C@@]12C[C@@]3(O)O[C@@H](O1)[C@]1(COC(=O)c4ccccc4)[C@H]3C[C@@]12O[C@@H]1O[C@H](CO)[C@@H](O)[C@H](O)[C@H]1O,male Sprague-Dawley rat,oral,80 mg/kg,,1.13 ng/mL
CC[C@H](C)[C@H](NC(=O)[C@@H]1CCCN1C(=O)CNC(=O)[C@H](Cc1ccccc1)NC(=O)[C@H](CC(N)=O)NC(=O)[C@H](CC(N)=O)NC(=O)[C@H](CO)NC(=O)[C@H](CO)NC(=O)[C@H](Cc1c[nH]cn1)NC(=O)[C@H](CCCNC(=N)N)NC(=O)[C@H](CC(C)C)NC(=O)[C@H](Cc1ccccc1)NC(=O)[C@H](CCC(=O)O)NC(=O)[C@H](C)NC(=O)[C@H](CC(C)C)NC(=O)[C@H](CCCNC(=N)N)NC(=O)[C@H](CCC(N)=O)NC(=O)[C@@H](NC(=O)[C@H](C)NC(=O)[C@@H]1CSSC[C@H](NC(=O)[C@H](CCCCN)NC(=O)CC[C@H](NC(=O)CCCCCCCCCCCCCCCCCCC(=O)O)C(=O)O)C(=O)N[C@@H](CC(N)=O)C(=O)N[C@@H]([C@@H](C)O)C(=O)N[C@@H](C)C(=O)N[C@@H]([C@@H](C)O)C(=O)N1)[C@@H](C)O)C(=O)N[C@@H](CC(C)C)C(=O)N1CCC[C@H]1C(=O)N1CCC[C@H]1C(=O)N[C@H](C(=O)N[C@@H](CC(N)=O)C(=O)N[C@H](C(=O)NCC(=O)N[C@@H](CO)C(=O)N[C@@H](CC(N)=O)C(=O)N[C@H](C(=O)N1CCC[C@H]1C(N)=O)[C@@H](C)O)C(C)C)[C@@H](C)O,male Sprague-Dawley rat,subcutaneous,30 nmol/kg,single dose,98.8 nM
CCCCC(=O)Nc1ccc(-c2ccc3ncn(CCC)c(=O)c3c2)cn1,male rat,oral,10 mg/kg,,966 ng/mL
COc1cc(-c2cc(C(C)=O)n3ccccc23)c(OC)cc1Cn1ccnc1,male Sprague-Dawley rat,intravenous,5 mg/kg,,4120 ng/mL
COc1nc(-c2cccc(-c3ccccc3)c2C)ccc1CNCCNC(=O)CCCCCCCCCCC(=O)N1CCN(CCNC(=O)c2cc3c(=O)n4cccc(C)c4nc3n(CCc3cccs3)c2=N)CC1,male Sprague-Dawley rat,oral,40 mg/kg,,20.2 ng/mL
O=C1CCC(N2Cc3cc(C4CCN(Cc5ccccc5)CC4)ccc3C2=O)C(=O)N1 (stereo not drawn),male Sprague-Dawley rat,oral,3 mg/kg,,72.7 ng/mL
CONC(=O)c1cccc2c1cc(C)n2-c1nc2c(c(NCc3ccccc3)n1)CCCN2,male Sprague-Dawley rat,intravenous,1 mg/kg,single dose,28.2 ng/mL
[2H]C([2H])([2H])NC(=O)c1cc(Oc2ccc(NC(=O)Nc3ccc(Cl)c(C(F)(F)F)c3)cc2)ccn1,rat,oral,40 mg/kg,single dose,7420 ng/mL
C1=C/COCc2cc(ccc2OCCN2CCCC2)Nc2nccc(n2)-c2cccc(c2)COC/1,male Sprague-Dawley rat,oral,36 mg/kg,,333 ng/mL
CCCc1nc2c(C)cc(-c3nc4ccccc4n3C)cc2n1Cc1ccc(-c2ccccc2C(=O)O)cc1,male Sprague-Dawley rat,oral,8 mg/kg,single dose,136 ng/mL
C[C@H]1Oc2cc(cnc2N)-c2c(nn(C)c2C#N)CN(C)C(=O)c2ccc(F)cc21,male Sprague-Dawley rat,oral,10 mg/kg,single dose,468 ng/mL
COc1ccc(N(Cc2csc(-c3ccccc3)n2)C(=O)CCCCCC(=O)NO)cc1,female Sprague-Dawley rat,oral,30 mg/kg,,4.73 ng/mL
Cc1cc2c(C(N)=O)cccc2n1-c1nc2c(c(NCc3ccccc3)n1)CCCN2,male Sprague-Dawley rat,intravenous,1 mg/kg,single dose,802 ng/mL
C=CC(=O)N1CCC([C@@H]2CCNc3c(C(N)=O)c(-c4ccc(Oc5ccccc5)cc4)nn32)CC1,Sprague-Dawley rat,oral,16 mg/kg,,426 ng/mL
C=CC(=O)N1CCC[C@@H](n2nc(-c3ccc(Oc4ccccc4)cc3)c3c(N)ncnc32)C1,rat,oral,40 mg/kg,,84.4 ng/mL
